In ChEMBL document CHEMBL1152697, “Design, synthesis and SAR studies of 4-allyoxyaniline amides as potent 15-lipoxygensae inhibitors” (Bioorg Med Chem, 2009):

experiment: Inhibition of soybean 15-lipoxygenase; design: species or system Glycine max
In short: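 Soybean 15-lipoxygenase (final 167 U/mL) in 0.1 M borate buffer pH 9, linoleic acid substrate (final 134 μM), 20 ± 1 °C. Compounds added in DMSO (final 1%), DMSO-only controls, inhibitor plus substrate as blank. Absorbance at 234 nm read for 60 s after enzyme addition. Enzyme kept on ice. At least six control tubes and triplicate tubes per inhibitor. IC50 by linear interpolation around 50% activity, mean ± SD.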

Compound	IC50 [µM]
C=CCOc1ccc(NC(=O)C2CCCC2)cc1	4.1
C=CCOc1ccc(NC(=O)C(C)C)cc1	12.9
C=CCOc1ccc(NC(=O)C2CC2)cc1	6.1
C=CCOc1ccc(OC(=O)c2ccccc2)cc1	6.2
C=CCOc1ccc(NC(=O)c2cccc(F)c2)cc1	5.6
C=CCOc1ccc(NC(=O)C2CCCCC2)cc1	6.4
C=CCOc1ccc(NC(=O)C23CC4CC(CC(C4)C2)C3)cc1	0.67
C=CCOc1ccc(NC(=O)C2CCC2)cc1	2.2
C=CCOc1ccc(NC(=O)c2ccccc2)cc1	3.3
C=CCOc1ccc(NC(=O)c2ccc(F)cc2)cc1	3.8
C=CCOc1ccc(NC(=O)c2ccc(Cl)cc2)cc1	8.8
C=CCOc1ccc(NC(=O)c2ccc(OC)cc2)cc1	13.8
C=CCOc1ccc(NC(=O)c2ccc(C)cc2)cc1	10.1
C=CCOc1ccc(NC(=O)c2cccc(C)c2)cc1	6.7
C=CCOc1ccc(NC(=O)c2cccc(OC)c2)cc1	17
C=CCc1ccc(OC(=O)c2ccccc2)cc1	6.7
C=CCOc1ccc(NC(=O)c2cccc(Cl)c2)cc1	8.1
C=CCc1ccc(OC)cc1 [ESTRAGOLE]	64.1
C=CCc1ccc(O)c(OC)c1 [EUGENOL]	38.2
C=CCc1ccc(OC(=O)c2ccccc2)c(OC)c1 [EUGENYL BENZOAT]	7
C=CCc1ccc(OC)c(OC)c1 [METHYLEUGENOL]	96.1
